Source: PubChem BioAssay AID463073 (The Scripps Research Institute Molecular Screening Center, 2010)
The whole screen tested about 2,000 compounds, of which about 10 (0.5%) were called active. What follows is part of a selection rich in actives, with near analogues and random picks from the rest. Unmarked numbers belong to inactive results.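 Rule for the calls: active = inhibition above 30%; inactive = the rest.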

target: Protein-arginine deiminase type-4 (Homo sapiens) (UniProt Q9UM07); assay: blockers of protein arginine deiminase 4 – biochemical, fluorescence polarization, primary screen (AID 463073); conditions: recombinant PAD4, RFA probe fluorescence polarization; at 5 µM; hits give high values;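 note: 0% = PAD4 with DMSO and 100% = wells lacking PAD4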
Sequence (Q9UM07 whole entry, looked up): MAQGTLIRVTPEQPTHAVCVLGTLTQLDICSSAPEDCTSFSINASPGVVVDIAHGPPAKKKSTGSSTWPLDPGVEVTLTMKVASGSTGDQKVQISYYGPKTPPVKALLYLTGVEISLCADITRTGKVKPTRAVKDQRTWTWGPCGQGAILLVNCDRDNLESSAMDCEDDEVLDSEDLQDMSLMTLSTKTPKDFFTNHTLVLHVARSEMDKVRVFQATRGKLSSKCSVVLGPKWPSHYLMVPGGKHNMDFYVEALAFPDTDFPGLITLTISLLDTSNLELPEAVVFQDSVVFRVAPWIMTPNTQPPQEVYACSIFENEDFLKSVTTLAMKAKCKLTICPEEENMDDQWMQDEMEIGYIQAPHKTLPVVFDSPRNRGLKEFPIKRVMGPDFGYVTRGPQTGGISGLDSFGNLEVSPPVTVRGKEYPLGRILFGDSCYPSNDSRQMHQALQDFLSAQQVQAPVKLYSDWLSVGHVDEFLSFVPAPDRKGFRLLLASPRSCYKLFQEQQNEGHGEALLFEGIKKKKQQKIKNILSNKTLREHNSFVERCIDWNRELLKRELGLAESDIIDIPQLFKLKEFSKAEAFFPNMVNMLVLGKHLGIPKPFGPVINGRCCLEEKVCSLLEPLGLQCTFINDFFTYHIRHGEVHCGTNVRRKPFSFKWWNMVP
Procedure, shortened: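 System: recombinant PAD4. Amount: PAD4 at 2 µM in dispensed buffer, before additions. Doses: single 5 µM final compound concentration. Timing: 30 min 25 °C preincubation, 5 h 37 °C labeling. Benchmarks: wells lacking PAD4 as full-inhibition control. Repeats: single well per compound. Measured by: FP, ex 525 nm, em 598 nm.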

Compound	inhibition
Cn1c(=O)c2c(nc(SCCN3CCCCC3)n2C)n(C)c1=O	4.29%
O=C(CCc1ccccc1)Nc1ccccc1C(F)(F)F	-2.28%
COc1ccc(NC2=C(Cl)C(=O)N(c3ccccc3)C2=O)c(OC)c1	7.44%
CC(NC(=O)c1ccc(OC2CCN(Cc3ccccn3)CC2)cc1)c1ccccc1 (configuration not stated)	-1.87%
Cn1cc(CN2CCC(C(=O)N3CCCCC3)CC2)c(-c2ccccc2F)n1	4.74%
Cn1nc(-c2ccccn2)nc2c(=O)n(C)c(=O)nc1-2	98.2% (active)
COc1cc2c(cc1OC)C(c1ccccc1)=NCC2	3.38%
Cc1ccc2c(c1)C1OCCC1C1N2C(=O)C2C(C(=O)O)C3C=CC21O3 (configuration not stated)	6.06%
NS(=O)(=O)c1cc2c(cc1Cl)NC(CSCc1ccccc1)=NS2(=O)=O	0.58%
Cc1c(O)c(=O)ccn1C	4.09%
COC1=C(N)C(=O)c2nc(-c3nc(C(=O)O)c(C)c(-c4ccc(OC)c(OC)c4O)c3N)ccc2C1=O	92.5% (active)
COc1cc(C2Nc3ccccc3NC3=C2C(=O)CC(c2ccc(OC)c(OC)c2)C3)ccc1O (configuration not stated)	-5.4%
COc1cc(OC)c2c(C)c(Cl)c(=O)oc2c1	5.74%
O=C(O)c1cnccn1	1.59%
O=C1C2CC=C(Cl)CC2C(=O)N1CCc1c[nH]c2ccccc12 (configuration not stated)	-0.53%
CCOC(=O)n1c(=O)oc2ccccc21	-6.44%
O=C1NCC2=C1C(c1ccccc1)Nc1ccccc1N2 (configuration not stated)	58.3% (active)
Cc1ccc(S(=O)(=O)N[C@@H](Cc2ccccc2)C(=O)CCl)cc1	39.7% (active)
Cc1ccc(SCC(=O)Nc2nccs2)cc1	-3.72%
O=C(NCc1ccc2c(c1)OCO2)c1ccc2c(c1)OCCO2	2.19%
COC(=O)C1=NN(C(=O)c2cccc(Br)c2)C(O)(c2ccc(Cl)cc2)C1 (configuration not stated)	-1.03%
CN(C)C(=O)C12CCC(C)(c3nc4ccccc4nc31)C2(C)C (configuration not stated)	3.6%
CCN1CCn2c3c(c4cc(Cl)ccc42)CCCC31 (configuration not stated)	0.84%
C[C@H](NC(=O)Nc1ccccc1F)C(=O)O	3.34%
CCOC(=O)C1=C(C)N[C@@]2(O)c3ccccc3C(=O)[C@@]12O	5.29%

Compound	inhibition
CCOc1ccc2nc(N/C(N)=N/S(C)(=O)=O)nc(C)c2c1	-1.87%
O=C(CSCc1ccccc1)NCCCN1CCOCC1	-0.81%
CCOc1cc2c3c(c1)C(C)=CC(C)(C)N3C(=O)C2=O	-0.07%
CCOc1ccc(N2C(=O)CNC2=S)cc1	0.84%
COc1ccc2[nH]cc(C(=O)CCl)c2c1	2.86%
COc1ccc(C2=C(CN(C)C)C(c3ccccc3)c3ccccc3O2)cc1 (configuration not stated)	-1.24%
CCn1c(O)c(/C=C2\C=Nc3ccccc32)sc1=O	6.23%
N#CCC(N)=C(C#N)C#N	0.67%
COCCOC(=O)C1=C(N)OC2=C(C(=O)CCC2)C1c1cccnc1 (configuration not stated)	1.53%
Cc1cccc(Oc2coc3cc(OC(=O)c4cncc(Br)c4)ccc3c2=O)c1	26.8%
CCOC(=O)C(NC(C)=O)C(O)c1ccc([N+](=O)[O-])cc1 (configuration not stated)	3%
CC(C)NC(=O)c1ccc(C(C)C)cc1	-2.74%
COc1ccc(CCNC(=O)CC(c2ccccc2)c2cccc(C)c2O)cc1OC (configuration not stated)	1.59%
O=C(c1ccccc1)N1CCN(C(=O)c2ccccc2)CC1	-0.13%
COC(=O)C1[C@H]2C(=O)N(Cc3cccs3)C[C@]23C=C[C@H]1O3 (some centres not stated)	2.54%
COc1ccc(NC(=S)N2CCN(CCN3C(=O)c4cccc5cccc(c45)C3=O)CC2)cc1	2.54%
COc1cc(NC(=S)NN2CCN(C)CC2)cc(OC)c1OC	-5.47%
C#C[C@]1(O)CC[C@H]2[C@@H]3CCC4=C(CCC(=O)C4)[C@H]3CC[C@@]21C	0.19%
COc1cc(=O)n(C)c2ccccc12	0.98%
CC1(C)C(=O)OC(C(=O)c2ccc(Cl)cc2)C(C)(C)C1=O (configuration not stated)	-1.03%
CCOC(=O)c1c(C)oc2c1C(=O)c1ccccc1C2=O	61.9% (active)
CC(C)C[C@H](NC(=O)[C@@H]1Cc2ccccc2CN1C(=O)OC(C)(C)C)C(=O)NCC1CCC(C(=O)O)CC1 (some centres not stated)	0.39%
CC(=O)NC1C(OCCOc2ccc(Cl)cc2Cl)OC(COC(C)=O)C(OC(C)=O)C1OC(C)=O (configuration not stated)	2.94%
COc1ccc(C(=O)NC(=O)NC2(C(Cl)(Cl)Cl)OCCO2)cc1	3.68%
CCOC(=O)C1=C2c3ccc4ccccc4c3CC(C)(C)N2C(=O)C1=O	4.17%

Compound	inhibition
CC(C)OC(=O)C1C(=O)CC(C)(O)C(C(=O)OC(C)C)C1c1cccc(O)c1 (configuration not stated)	2.73%
COc1ccc(OC)c(C(=O)c2coc3ccc(O)cc23)c1	-2.55%
O=C(NC(=S)Nc1nc(-c2ccccc2)cs1)c1ccco1	4.01%
CCOC(=O)c1cccc(C(=O)OCC)n1	-2.55%
COc1ccc(-c2[nH]ncc2CN(C)C(C)c2ccon2)c(OC)c1 (configuration not stated)	4.74%
COc1ccc(CNC(=O)c2c(O)c3cccc4c3n(c2=O)CCC4)cc1	4.58%
C[C@]12CC[C@@H]3c4ccc(O)cc4[C@@H](O)C[C@H]3[C@@H]1CC[C@@H]2O	2.58%
CC1(C)Cc2nc3oc4c(NCc5ccccc5)ncnc4c3cc2CO1	1.79%
CC(=O)N1CCN(c2ccc(OC[C@H]3CO[C@](Cn4ccnc4)(c4ccc(Cl)cc4Cl)O3)cc2)CC1	6.45%
COc1ccc(C(=O)[C@H]2[C@H]3C(=O)N(c4ccccc4)C(=O)[C@H]3C3C=CC=NN32)cc1 (some centres not stated)	2.34%
Cc1nc2cc3ccccc3cc2c(=O)[nH]1	-2.65%
Cc1cc(OC(=O)CNC(=O)OC(C)(C)C)c2c(C)cc(=O)oc2c1	22.1%
Cc1ccnc(NS(=O)(=O)c2ccc(N)cc2)n1	1.25%
CCOC(=O)C1C(=O)CC(C)(O)C(C(=O)OCC)C1/C=C/c1ccccc1 (configuration not stated)	0.16%
CCOC(=O)C1NN=C(C(=O)c2ccccc2)C1c1ccc(Cl)cc1 (configuration not stated)	1.88%
COc1ccc(N2C(=O)C3C(C2=O)C(C(=O)c2ccccc2)N2CCCC32)cc1 (configuration not stated)	2.54%
Cc1[nH]c2ccccc2c1C(=O)CN1CCCC1	-1.81%
C=C(C)Cn1c(NCCOC)nc2c1c(=O)[nH]c(=O)n2C	1.67%
COc1ccc(C2(CCN=Cc3ccc(N(C)C)cc3)CCOC(C)(C)C2)cc1 (configuration not stated)	4.88%
Cc1ccc(CSCC(=O)N2CCCC2)cc1	0.78%
CCN1C(=O)C(CC(=O)Nc2ccc(OC)cc2)N(CCc2ccc(F)cc2)C1=S (configuration not stated)	3.71%
Cc1ccc(C(=O)NCCNC(=O)c2ccccc2)cc1	-2.16%
CSc1ccc(CN2CCN(CCC(C)C)C(CCO)C2)cc1 (configuration not stated)	-2.67%
COC(=O)c1ccc2c(c1)C(=O)/C(=C/c1ccc(O)cc1)O2	2.19%
COc1ccc2oc(=O)c(-c3nc(C)cs3)cc2c1	3.51%

Compound	inhibition
Cc1ncc([N+](=O)[O-])n1CCO	-2.21%
CC(C)CC(=O)NC(NC(=O)CC(C)C)c1cccc([N+](=O)[O-])c1	-2.91%
COc1cc(SC)ccc1C(=O)NC(C)C	-4.36%
C=CCNc1nc2c(c(=O)n(C)c(=O)n2C)n1CC(=C)C	2.6%
CS(=O)(=O)Nc1cccc(C(=O)CC2(O)C(=O)Nc3ccc(Br)cc32)c1 (configuration not stated)	0.36%
CC(C)(C)C(=O)Nc1cccc(OC(F)(F)C(F)Cl)c1 (configuration not stated)	3.96%
COc1ccc(C2NC(C(=O)O)Cc3c2[nH]c2ccccc32)cc1CN1CCN(c2ccc(F)cc2)CC1 (configuration not stated)	6.02%
CC(=O)CCc1c(C)c2cccc(C)c2[nH]c1=O	2.48%
OCC1CCN(Cc2cn(Cc3ccccc3)nc2-c2cc3ccccc3o2)CC1	-3.81%
O=C1c2cccc3cccc(c23)C(=O)N1c1ccccn1	-4.66%
COC(=O)c1[nH]c(=O)c2ccccc2c1O	66.5% (active)
COc1ccc(-c2csc(-c3cccnc3)n2)cc1C	-0.79%
COc1ccc(-c2noc(-c3ccccc3-c3ccccc3)n2)cc1	-3.61%
COc1ccc(OC(C)C(=O)Nc2ccccc2F)cc1 (configuration not stated)	-0.2%
CC(C)CC(NC(=O)c1cccc(Cl)c1)C(=O)O (configuration not stated)	-0.07%
COC(=O)c1[nH]c2ccc(C)cc2c1NC(=O)CN1CCc2cc(OC)c(OC)cc2C1	0.78%
COC(=O)CN1CC(=O)N(c2ccccc2)C1=S	-0.98%
COc1ccc(C(CC(=O)N2CCOCC2)C(C)C)cc1 (configuration not stated)	4.61%
CC1(C)CC(=O)C(C2(O)C(=O)Nc3ccccc32)CO1 (configuration not stated)	7.91%
CCCCCCCC(=O)OCC(=O)[C@@]1(O)CC[C@H]2[C@@H]3CCC4=CC(=O)CC[C@]4(C)[C@H]3[C@@H](O)C[C@@]21C	4.58%
C/C=C(/C(=C/C)c1ccc(O)cc1)c1ccc(O)cc1	0.21%
COc1ccc(C(C)=O)c2c1OCCO2	6.78%
